Calls of active or inactive are those of the source. The calls are words filed in the database; no cut-off is given here.
Assays:
[1] = target: T1, Peroxisome proliferator-activated receptor alpha (Homo sapiens, UniProt Q07869); assay: Activation of human PPARalpha by GST pull down assay
T1 sequence (Q07869 whole entry): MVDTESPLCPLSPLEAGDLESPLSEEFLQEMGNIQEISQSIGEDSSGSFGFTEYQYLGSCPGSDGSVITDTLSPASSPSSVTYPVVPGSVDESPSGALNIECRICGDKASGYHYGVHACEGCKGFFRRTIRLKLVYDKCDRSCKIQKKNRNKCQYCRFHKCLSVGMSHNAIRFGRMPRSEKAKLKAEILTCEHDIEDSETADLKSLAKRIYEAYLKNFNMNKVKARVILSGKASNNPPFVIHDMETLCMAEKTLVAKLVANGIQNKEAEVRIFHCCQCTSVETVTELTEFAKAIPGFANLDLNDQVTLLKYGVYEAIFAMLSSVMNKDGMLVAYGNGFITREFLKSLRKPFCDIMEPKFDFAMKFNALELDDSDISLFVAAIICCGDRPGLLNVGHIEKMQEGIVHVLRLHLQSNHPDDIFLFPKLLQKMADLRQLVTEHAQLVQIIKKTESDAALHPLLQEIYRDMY
Summary of the method: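 GST or GST-TIF2 Sepharose beads, pre-blocked with 1 µg/µl BSA, incubated with 20 ng in vitro translated [35S]-labeled PPARalpha with or without compound. Unbound translated protein washed off with immunoprecipitation buffer, then bound receptor detected.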

Rattus norvegicus [2] = assay: Reduction in food intake in Wistar rat at 0.03 to 3 mg/kg, ip
[3] = target: T2, Peroxisome proliferator-activated receptor alpha (Homo sapiens) (UniProt Q07869); assay: Agonist activity at human PPARalpha expressed in MCF7 cells transfected with co-activator TIF2 by luciferase reporter gene assay at 1 uM; type: functional, cell-based
T2 sequence (whole entry): T1 sequence (Q07869 whole entry)
Summary of the method: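 MCF-7 cells grown overnight in phenol red-free DMEM with 5% charcoal-treated FBS. Transfected with DOTAP liposomes carrying human ACO PPRE-luciferase reporter, wild-type hPPARalpha and full-length TIF2. Ligand or DMSO added 4 h after transfection, with medium topped up with charcoal-treated FBS. Cells lysed 16 h later. Luciferase normalized to protein, relative to DMSO-treated cells without overexpression; mean ± SD, n = 3-6.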

Rattus norvegicus [4] = assay: Reduction in food intake in obese Zucker rat at 1 mg/kg, ip after 11 days; type: functional, organism-based; set-up: dose 1 mg/kg
Summary of the method: (§1)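 Genetically obese Zucker (fa/fa) rats, free-feeding, given 1 mg/kg i.p. daily for 11 days at dark-period onset, in Tween 80/saline. Cumulative relative weight gain (g/kg body weight, from day 1) and food intake compared with vehicle; means ± SEM, n = 3-6, ANOVA.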

Rattus norvegicus [5] = assay: Reduction in body weight gain in obese Zucker rat at 1 mg/kg, ip after 11 days; type: functional, organism-based; set-up: dose 1 mg/kg; summary of the method: as §1
Rattus norvegicus [6] = assay: Reduction in plasma triglycerides in Wistar rat at 1 mg/kg, ip after 8 days; type: functional, organism-based; set-up: dose 1 mg/kg
Summary of the method: (§2)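 Normal Wistar rats, free-feeding, dosed 1 mg/kg i.p. daily for 8 days at dark-period onset. Compound suspended in Tween 80/saline. Body weight and plasma triglycerides compared with vehicle-treated rats; means ± SEM, n = 3-6, ANOVA.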

Rattus norvegicus [7] = assay: Reduction in body weight of Wistar rat at 1 mg/kg, ip after 8 days; type: functional, organism-based; set-up: dose 1 mg/kg; summary of the method: as §2

| SMILES | EC50 [1] | Activity [3] | also measured |
| --- | --- | --- | --- |
| CCCCCCCC/C=C\CCCCCCCCNS(N)(=O)=O | 0.524 µM | – | – |
| CCCCCCCCCCCCCCCCCCNS(N)(=O)=O | > 10000 µM | inactive | Activity (Rattus norvegicus [2]): Active |
| CCCCCCCCCCCCCCCCNS(=O)(=O)NCCC | 21 µM | – | – |
| Cc1cccc(Nc2cc(Cl)nc(SCC(=O)O)n2)c1C | – | Active | – |
| CCCCCCCC/C=C\CCCCCCCCNS(=O)(=O)NCCC | 11 µM | – | – |
| CCCCCCCC/C=C\CCCCCCCC(=O)NCCO [OLEOYLETHANOLAMIDE] | 0.11 µM | Active | – |
| CCCCCCCCCCCCCCCCCCNS(=O)(=O)NCCC | 0.1 µM | Active | Activity (Rattus norvegicus [4]): Active; Activity (Rattus norvegicus [5]): Active; Activity (Rattus norvegicus [6]): Active; Activity (Rattus norvegicus [7]): Active |
| CCCCCCCCCCCCCCCCNS(N)(=O)=O | > 10000 µM | – | – |

From ChEMBL document CHEMBL1139843, “Novel sulfamide analogs of oleoylethanolamide showing in vivo satiety inducing actions and PPARalpha activation” (J Med Chem, 2007)
